Data set [1] can be described thus: Inhibition of growth hormone spontaneous secretion in rat anterior pituitary cells assessed as hormone level by radioimmunoassay relative to somatostatin. It counts as functional, Pituitary gland cell. Also on record: scale not given: the % may be the effect or the level left.
Data set [2] relates to Rattus norvegicus. Briefly: Inhibition of glucagon secretion in jugular vein dosed rat assessed using blood sample from hepatic portal vein assessed as hormone level by radioimmunoassay relative to somatostatin. It counts as functional. Set-up: scale not given: the % may be the effect or the level left. The method, boiled down:
(§1)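 Rats under ether anaesthesia received test samples by jugular vein injection. Blood was drawn from the hepatic portal vein, and hormone levels were measured by specific radioimmunoassay. Six rats per point. Potency was derived from four-point bioassays with somatostatin as reference standard, with log dose-response parallelism checked.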

Data set [3] concerns Rattus norvegicus. Briefly: Inhibition of insulin secretion in jugular vein dosed rat assessed as assessed as hormone level using blood sample from hepatic portal vein by radioimmunoassay relative to somatostatin. The format is functional. Also on record: scale not given: the % may be the effect or the level left. In short, it runs like this: as §1
A short description of data set [4]: Partition coefficient, K of the compound using system BAW at 4:1:5 ratio. The format is physicochemical.
A short description of data set [5]: Retardation factor of the compound using 2.5% pyridine, 5% 1-butanol and 90% water at pH 4.7 buffer relative to lysine and alanine by ninhydrin spray.

From ChEMBL document CHEMBL3272171, “Tyrosylated analogues of somatostatin” (J Med Chem, 1976) come the findings set out here.

Molecules are shown by their SMILES. Bridge positions count the residues as written; N and C are the ends. Square brackets hold non-standard residues; d marks the D form. Peptide text beside a SMILES is read from it.

For the molecule `C[C@@H](O)[C@@H]1NC(=O)[C@H](Cc2ccccc2)NC(=O)[C@H]([C@@H](C)O)NC(=O)[C@H](CCCCN)NC(=O)[C@H](Cc2c[nH]c3ccccc23)NC(=O)[C@H](Cc2ccccc2)NC(=O)[C@H](Cc2ccccc2)NC(=O)[C@H](CC(N)=O)NC(=O)[C@H](CCCCN)NC(=O)[C@@H](NC(=O)CNC(=O)[C@@H](N)Cc2ccc(O)cc2)CSSC[C@@H](C(=O)O)NC(=O)[C@H](CO)NC1=O`, the Activity is 116% in data set [1], 78% in the data set with Rattus norvegicus [2] and 70% in the data set on Rattus norvegicus [3]. In addition, the K in data set [4] is on record as 0.41. The molecule further gave a Rf in data set [5] of 0.33.
`C[C@@H](O)[C@@H]1NC(=O)[C@H](Cc2ccccc2)NC(=O)[C@H]([C@@H](C)O)NC(=O)[C@H](CCCCN)NC(=O)[C@@H](Cc2c[nH]c3ccccc23)NC(=O)[C@H](Cc2ccccc2)NC(=O)[C@H](Cc2ccccc2)NC(=O)[C@H](CC(N)=O)NC(=O)[C@H](CCCCN)NC(=O)[C@@H](NC(=O)CNC(=O)[C@@H](N)Cc2ccc(O)cc2)CSSC[C@@H](C(=O)O)NC(=O)[C@H](CO)NC1=O`: the results for the Activity (in data set [1]; in the data set with Rattus norvegicus [3]) were 400% and 659%, respectively. The K in data set [4] stood at 0.34. For the same molecule, the Rf in data set [5] is reported as 0.38.
In the case of `C[C@H](N)C(=O)NCC(=O)N[C@H]1CSSC[C@@H](C(=O)O)NC(=O)[C@H](CO)NC(=O)[C@H]([C@@H](C)O)NC(=O)[C@H](Cc2ccc(O)cc2)NC(=O)[C@H]([C@@H](C)O)NC(=O)[C@H](CCCCN)NC(=O)[C@H](Cc2c[nH]c3ccccc23)NC(=O)[C@H](Cc2ccccc2)NC(=O)[C@H](Cc2ccccc2)NC(=O)[C@H](CC(N)=O)NC(=O)[C@H](CCCCN)NC1=O` (H-AGCKNFFWKTYTSC-OH; disulfide 3-14), the Activity in data set [1] was 65%; in the data set on Rattus norvegicus [2], 65%; in the data set with Rattus norvegicus [3], 252%. Also, the K in data set [4] was determined as 0.24. In addition, in data set [5], the Rf is 0.45.
On to `C[C@H](N)C(=O)NCC(=O)N[C@H]1CSSC[C@@H](C(=O)O)NC(=O)[C@H](CO)NC(=O)[C@H]([C@@H](C)O)NC(=O)[C@H](Cc2ccccc2)NC(=O)[C@H]([C@@H](C)O)NC(=O)[C@H](CCCCN)NC(=O)[C@@H](Cc2ccc(O)cc2)NC(=O)[C@H](Cc2ccccc2)NC(=O)[C@H](Cc2ccccc2)NC(=O)[C@H](CC(N)=O)NC(=O)[C@H](CCCCN)NC1=O` (H-AGCKNFF[dY]KTFTSC-OH; disulfide 3-14), for which the Activity in data set [1] is listed as 10%; in the data set with Rattus norvegicus [2], less than 10%; in the data set with Rattus norvegicus [3] it was 28%. Further, in data set [4], the K is 0.24. Moreover, the Rf in data set [5] is 0.41.
In the same order, the values of `C[C@H](N)C(=O)NCC(=O)N[C@H]1CSSC[C@@H](C(=O)O)NC(=O)[C@H](CO)NC(=O)[C@H]([C@@H](C)O)NC(=O)[C@H](Cc2ccccc2)NC(=O)[C@H]([C@@H](C)O)NC(=O)[C@H](CCCCN)NC(=O)[C@H](Cc2c[nH]c3ccccc23)NC(=O)[C@H](Cc2ccc(O)cc2)NC(=O)[C@H](Cc2ccccc2)NC(=O)[C@H](CC(N)=O)NC(=O)[C@H](CCCCN)NC1=O` (H-AGCKNFYWKTFTSC-OH; disulfide 3-14) are 108%, 109%, 75%, 0.23 and 0.44.
For `C[C@H](N)C(=O)NCC(=O)N[C@H]1CSSC[C@@H](C(=O)O)NC(=O)[C@H](CO)NC(=O)[C@H]([C@@H](C)O)NC(=O)[C@H](Cc2ccccc2)NC(=O)[C@H]([C@@H](C)O)NC(=O)[C@H](CCCCN)NC(=O)[C@H](Cc2c[nH]c3ccccc23)NC(=O)[C@H](Cc2ccccc2)NC(=O)[C@H](Cc2ccc(O)cc2)NC(=O)[C@H](CC(N)=O)NC(=O)[C@H](CCCCN)NC1=O` (H-AGCKNYFWKTFTSC-OH; disulfide 3-14), in that order: 29%, 14%, 12%, 0.23 and 0.38.
The molecule `C[C@H](N)C(=O)NCC(=O)N[C@H]1CSSC[C@@H](C(=O)O)NC(=O)[C@H](CO)NC(=O)[C@H]([C@@H](C)O)NC(=O)[C@H](Cc2ccccc2)NC(=O)[C@H]([C@@H](C)O)NC(=O)[C@H](CCCCN)NC(=O)[C@H](Cc2c[nH]c3ccccc23)NC(=O)[C@H](Cc2ccccc2)NC(=O)[C@H](Cc2ccccc2)NC(=O)[C@H](CC(N)=O)NC(=O)[C@H](CCCCN)NC1=O` [SOMATOSTATIN] yielded a Rf in data set [5] of 0.43.
